Assays:
[1] = biological target: Neuronal acetylcholine receptor; alpha2/beta2 (Rattus norvegicus, UniProt P12389+P12390); experiment: Displacement of [3H]epibatidine from rat alpha2beta2 nAChR expressed in HEK293 cells after 4 hrs; format: cell-based
In short: (§1)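 Membranes from stably transfected cells or rat forebrain, homogenized in 50 mM Tris·HCl, pH 7.4, at 4 °C and pelleted at 36000g. […] Separation by vacuum filtration on PEI-treated GF/C filters. Ki reported.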

[2] = biological target: Neuronal acetylcholine receptor; alpha2/beta4 (Rattus norvegicus, UniProt P12389+P12392); experiment: Displacement of [3H]epibatidine from rat alpha2beta4 nAChR expressed in HEK293 cells after 4 hrs; format: cell-based; in short: as §1
Sequence of Neuronal acetylcholine receptor; alpha2/beta4 (P12389 whole entry): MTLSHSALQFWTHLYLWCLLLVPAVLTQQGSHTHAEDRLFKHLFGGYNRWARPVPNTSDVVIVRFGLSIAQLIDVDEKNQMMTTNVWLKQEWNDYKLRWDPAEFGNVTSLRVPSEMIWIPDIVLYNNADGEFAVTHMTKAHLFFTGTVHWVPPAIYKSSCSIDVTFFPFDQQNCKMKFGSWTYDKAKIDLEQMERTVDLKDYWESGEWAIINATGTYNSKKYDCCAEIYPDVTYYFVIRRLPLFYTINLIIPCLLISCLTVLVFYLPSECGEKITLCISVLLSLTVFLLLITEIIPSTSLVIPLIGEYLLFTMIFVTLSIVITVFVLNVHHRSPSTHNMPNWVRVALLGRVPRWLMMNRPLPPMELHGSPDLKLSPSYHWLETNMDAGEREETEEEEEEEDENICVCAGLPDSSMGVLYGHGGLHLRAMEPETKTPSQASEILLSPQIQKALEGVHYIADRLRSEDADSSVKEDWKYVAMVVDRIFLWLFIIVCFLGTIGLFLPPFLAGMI
Sequence of Neuronal acetylcholine receptor; alpha2/beta4 (P12392 whole entry): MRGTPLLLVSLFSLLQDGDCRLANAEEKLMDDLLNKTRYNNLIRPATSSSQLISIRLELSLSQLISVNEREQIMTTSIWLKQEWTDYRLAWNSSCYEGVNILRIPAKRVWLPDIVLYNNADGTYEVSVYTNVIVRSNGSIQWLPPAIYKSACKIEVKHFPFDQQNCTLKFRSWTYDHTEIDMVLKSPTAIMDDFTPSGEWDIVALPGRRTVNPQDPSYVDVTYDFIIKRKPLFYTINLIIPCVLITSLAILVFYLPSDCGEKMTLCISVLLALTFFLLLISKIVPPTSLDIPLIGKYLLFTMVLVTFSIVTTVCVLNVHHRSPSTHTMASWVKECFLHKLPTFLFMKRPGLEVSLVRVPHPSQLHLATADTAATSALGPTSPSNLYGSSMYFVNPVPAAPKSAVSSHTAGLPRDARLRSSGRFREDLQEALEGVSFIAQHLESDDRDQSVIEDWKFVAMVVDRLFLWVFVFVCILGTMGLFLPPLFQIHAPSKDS

[3] = biological target: Neuronal acetylcholine receptor; alpha4/beta4 (Rattus norvegicus, UniProt P09483+P12392); experiment: Displacement of [3H]epibatidine from rat alpha4beta4 nAChR expressed in HEK293 cells after 4 hrs; format: cell-based; in short: as §1
Sequence of Neuronal acetylcholine receptor; alpha4/beta4 (P09483 whole entry): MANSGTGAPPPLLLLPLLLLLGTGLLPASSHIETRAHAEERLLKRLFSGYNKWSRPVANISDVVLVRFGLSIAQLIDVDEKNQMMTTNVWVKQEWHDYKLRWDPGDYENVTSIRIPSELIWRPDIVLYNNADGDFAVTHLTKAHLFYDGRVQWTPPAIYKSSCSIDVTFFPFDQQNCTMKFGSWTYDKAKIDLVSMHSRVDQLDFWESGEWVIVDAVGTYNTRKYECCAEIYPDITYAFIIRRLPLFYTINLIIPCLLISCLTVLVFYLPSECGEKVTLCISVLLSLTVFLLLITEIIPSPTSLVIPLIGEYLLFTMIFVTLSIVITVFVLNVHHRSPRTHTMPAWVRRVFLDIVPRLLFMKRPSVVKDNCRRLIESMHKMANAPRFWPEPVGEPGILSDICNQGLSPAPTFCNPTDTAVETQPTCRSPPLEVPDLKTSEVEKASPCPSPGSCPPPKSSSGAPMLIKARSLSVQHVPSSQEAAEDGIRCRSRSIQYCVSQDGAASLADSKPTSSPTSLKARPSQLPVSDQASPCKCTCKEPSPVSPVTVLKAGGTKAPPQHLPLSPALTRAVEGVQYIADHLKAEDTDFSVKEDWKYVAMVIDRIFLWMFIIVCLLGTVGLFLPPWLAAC
Sequence of Neuronal acetylcholine receptor; alpha4/beta4 (P12392 whole entry): as the sequence (P12392 whole entry) above

[4] = Displacement of [3H]epibatidine from nAChR in rat forebrain; format: tissue-based; in short: as §1
[5] = biological target: Neuronal acetylcholine receptor; alpha3/beta2 (Rattus norvegicus, UniProt P04757+P12390); experiment: Displacement of [3H]epibatidine from rat alpha3beta2 nAChR expressed in HEK293 cells after 4 hrs; format: cell-based; in short: as §1
Sequence of Neuronal acetylcholine receptor; alpha3/beta2 (P04757 whole entry): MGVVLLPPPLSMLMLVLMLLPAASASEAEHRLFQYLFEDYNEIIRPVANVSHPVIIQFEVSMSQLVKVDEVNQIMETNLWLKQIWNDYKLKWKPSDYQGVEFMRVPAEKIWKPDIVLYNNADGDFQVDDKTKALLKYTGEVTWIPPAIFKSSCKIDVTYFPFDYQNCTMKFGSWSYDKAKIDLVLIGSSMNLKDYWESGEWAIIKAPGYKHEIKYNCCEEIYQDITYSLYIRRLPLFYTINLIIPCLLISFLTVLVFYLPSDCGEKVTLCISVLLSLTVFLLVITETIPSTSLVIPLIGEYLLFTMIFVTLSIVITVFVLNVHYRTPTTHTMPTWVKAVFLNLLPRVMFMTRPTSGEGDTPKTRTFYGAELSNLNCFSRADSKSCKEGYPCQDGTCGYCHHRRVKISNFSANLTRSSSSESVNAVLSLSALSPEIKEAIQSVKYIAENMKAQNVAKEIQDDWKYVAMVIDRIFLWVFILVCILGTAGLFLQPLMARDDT
Sequence of Neuronal acetylcholine receptor; alpha3/beta2 (P12390 whole entry): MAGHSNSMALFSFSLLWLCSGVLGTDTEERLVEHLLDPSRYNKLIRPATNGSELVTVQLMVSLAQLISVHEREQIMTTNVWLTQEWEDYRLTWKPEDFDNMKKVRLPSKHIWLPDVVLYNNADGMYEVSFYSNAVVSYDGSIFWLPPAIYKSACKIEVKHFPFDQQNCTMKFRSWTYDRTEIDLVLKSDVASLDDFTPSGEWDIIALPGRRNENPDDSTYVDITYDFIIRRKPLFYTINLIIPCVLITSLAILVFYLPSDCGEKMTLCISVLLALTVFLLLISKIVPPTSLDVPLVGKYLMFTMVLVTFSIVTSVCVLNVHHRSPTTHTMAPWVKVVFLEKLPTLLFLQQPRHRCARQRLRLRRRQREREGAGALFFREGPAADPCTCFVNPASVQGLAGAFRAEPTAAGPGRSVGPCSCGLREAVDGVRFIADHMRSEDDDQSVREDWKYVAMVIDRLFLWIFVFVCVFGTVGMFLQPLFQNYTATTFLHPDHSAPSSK

HEK293 = experiment: Selectivity ratio of Ki for rat alpha3beta4 nAChR expressed in HEK293 cells to Ki for human alpha4beta2 nAChR; format: cell-based
[6] = biological target: Neuronal acetylcholine receptor; alpha4/beta2 (Homo sapiens, UniProt P17787+P43681); experiment: Displacement of [3H]epibatidine from human alpha4beta2 nAChR after 4 hrs by cell-based assay
Sequence of Neuronal acetylcholine receptor; alpha4/beta2 (P17787 whole entry): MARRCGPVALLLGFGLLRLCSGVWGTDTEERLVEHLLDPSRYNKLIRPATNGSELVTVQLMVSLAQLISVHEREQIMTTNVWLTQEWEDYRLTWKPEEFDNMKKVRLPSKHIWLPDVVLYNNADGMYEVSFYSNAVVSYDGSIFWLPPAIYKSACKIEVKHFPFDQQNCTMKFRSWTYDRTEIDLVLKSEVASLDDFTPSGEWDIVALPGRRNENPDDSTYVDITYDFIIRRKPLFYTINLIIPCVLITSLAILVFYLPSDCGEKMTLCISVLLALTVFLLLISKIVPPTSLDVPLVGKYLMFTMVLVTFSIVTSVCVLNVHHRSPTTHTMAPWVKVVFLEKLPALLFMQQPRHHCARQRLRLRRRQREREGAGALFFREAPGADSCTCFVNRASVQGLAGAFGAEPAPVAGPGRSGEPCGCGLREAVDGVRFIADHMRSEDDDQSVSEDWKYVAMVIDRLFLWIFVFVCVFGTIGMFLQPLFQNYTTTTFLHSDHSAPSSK
Sequence of Neuronal acetylcholine receptor; alpha4/beta2 (P43681 whole entry): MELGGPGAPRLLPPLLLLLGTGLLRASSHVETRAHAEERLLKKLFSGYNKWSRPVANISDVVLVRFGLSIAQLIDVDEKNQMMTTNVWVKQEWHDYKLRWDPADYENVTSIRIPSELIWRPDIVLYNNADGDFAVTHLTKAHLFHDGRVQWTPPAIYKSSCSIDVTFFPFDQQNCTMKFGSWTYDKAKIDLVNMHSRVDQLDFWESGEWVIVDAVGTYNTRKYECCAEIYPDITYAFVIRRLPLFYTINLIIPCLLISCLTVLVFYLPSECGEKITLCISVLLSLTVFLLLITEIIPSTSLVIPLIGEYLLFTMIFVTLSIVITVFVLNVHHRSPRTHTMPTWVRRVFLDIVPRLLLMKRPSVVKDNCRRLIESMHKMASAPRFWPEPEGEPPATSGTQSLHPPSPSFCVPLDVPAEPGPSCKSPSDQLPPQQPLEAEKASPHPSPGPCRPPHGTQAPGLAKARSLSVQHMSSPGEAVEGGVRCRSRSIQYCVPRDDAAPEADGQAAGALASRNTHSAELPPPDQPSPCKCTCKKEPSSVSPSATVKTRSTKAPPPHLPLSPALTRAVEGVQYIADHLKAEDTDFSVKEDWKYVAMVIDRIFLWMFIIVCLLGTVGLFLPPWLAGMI
In short: (§2)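 Membranes from stably transfected cells or rat forebrain, homogenized in 50 mM Tris·HCl, pH 7.4, at 4 °C and pelleted at 36000g. Separation by vacuum filtration on PEI-treated GF/C filters. Ki reported.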

[7] = biological target: T1, Neuronal acetylcholine receptor; alpha3/beta4 (Rattus norvegicus, UniProt P04757+P12392); experiment: Displacement of [3H]epibatidine from rat alpha3beta4 nAChR expressed in HEK293 cells after 4 hrs; format: cell-based; in short: as §1
T1 sequence (P04757 whole entry): as the sequence (P04757 whole entry) above
T1 sequence (P12392 whole entry): as the sequence (P12392 whole entry) above

[8] = biological target: Neuronal acetylcholine receptor subunit alpha-7 (Rattus norvegicus, UniProt Q05941); experiment: Displacement of [3H]epibatidine from rat alpha7 nAChR expressed in HEK293 cells after 4 hrs; format: cell-based; in short: as §2
Sequence of Neuronal acetylcholine receptor subunit alpha-7 (Q05941 whole entry): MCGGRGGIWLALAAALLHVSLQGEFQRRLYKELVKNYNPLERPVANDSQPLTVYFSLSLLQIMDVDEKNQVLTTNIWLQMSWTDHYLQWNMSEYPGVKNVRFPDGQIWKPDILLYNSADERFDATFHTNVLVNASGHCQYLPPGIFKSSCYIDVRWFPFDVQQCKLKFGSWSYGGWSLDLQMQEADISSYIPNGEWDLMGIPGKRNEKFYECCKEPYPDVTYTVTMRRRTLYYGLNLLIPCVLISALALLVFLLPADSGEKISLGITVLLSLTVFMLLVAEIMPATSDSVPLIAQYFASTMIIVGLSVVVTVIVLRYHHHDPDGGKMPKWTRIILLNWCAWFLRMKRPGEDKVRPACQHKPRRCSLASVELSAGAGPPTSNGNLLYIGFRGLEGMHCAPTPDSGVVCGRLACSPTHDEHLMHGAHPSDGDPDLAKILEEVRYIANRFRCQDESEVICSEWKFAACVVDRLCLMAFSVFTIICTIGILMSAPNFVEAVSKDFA

[9] = Fraction unbound in rat brain homogenate at 5 uM after 4 hrs equilibrium dialysis method; format: ADME, tissue-based
In short: (§3)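 Test agent at 5 μM incubated in rat plasma or brain homogenate. Dialysed against PBS in a RED equilibrium dialysis device for 4 h, both sides quantified by LC/MS/MS. Unbound fraction from protein-containing vs protein-free concentrations. Brain value corrected for homogenate dilution factor D.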

[10] = Fraction unbound in rat plasma at 5 uM after 4 hrs by equilibrium dialysis method; format: ADME, cell-free; in short: as §3
[11] = biological target: Neuronal acetylcholine receptor; alpha3/beta4 (Rattus norvegicus) (UniProt P04757+P12392); experiment: Agonist activity at rat alpha3beta4 nAChR expressed in HEK293 cells assessed as stimulation of [86Rb+] efflux after 2 mins by liquid scintillation counting relative to nicotine; format: cell-based
In short: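 Rat α3β4 stably expressed in HEK 293 (KXα3β4R2) cultured in MEM/10% FBS, 37 °C, 5% CO2; plated on poly-D-lysine, grown 18–24 h. Loaded with 86Rb+ (2 μCi/mL) 4 h at 37 °C, washed in HEPES buffer pH 7.4, then exposed 2 min to eight ligand concentrations.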

[12] = biological target: T1, Neuronal acetylcholine receptor; alpha3/beta4; experiment: Antagonist activity at rat alpha3beta4 nAChR expressed in HEK293 cells assessed as inhibition of nicotine-induced [86Rb+] efflux preincubated for 10 mins before nicotine exposure by liquid scintillation counting; format: cell-based

Sequence of Neuronal acetylcholine receptor; alpha2/beta2 (P12389 whole entry): as the sequence (P12389 whole entry) above
Sequence of Neuronal acetylcholine receptor; alpha2/beta2 (P12390 whole entry): as the sequence (P12390 whole entry) above

Row | Structure (SMILES) | Ki [1] | Ki [2] | Ki [3] | Ki [4] | Ki [5] | Ratio Ki (HEK293) | Ki [6] | Ki [7] | Ki [8] | fraction unbound at 4 h, 5 µM [9] | fraction unbound at 4 h, 5 µM [10] | Emax [11] | IC50 [12]
1 | Cc1cccc(C#Cc2cncc(OC[C@@H]3CCN3)c2)c1 | 0.053 nM | 0.046 µM | 0.012 µM | 0.0011 µM | 0.00034 µM | 87000 | 0.046 nM | – | – | – | – | – | –
2 | Clc1cccc(C#Cc2cncc(OC[C@@H]3CCN3)c2)c1 | 0.19 nM | 0.15 µM | 0.017 µM | 0.0017 µM | 0.0016 µM | 37000 | 0.093 nM | – | – | – | – | – | –
3 | C(#Cc1cncc(OCC2CCC2)c1)c1ccccc1 | > 100000 nM | > 50 µM | > 500 µM | > 100 µM | > 25 µM | – | > 100000 nM | > 1000 µM | > 250 µM | – | – | – | –
4 | Cc1cc(F)cc(C#Cc2cncc(OC[C@@H]3CCN3)c2)c1 | 0.064 nM | 0.038 µM | 0.0081 µM | 0.0014 µM | 0.00024 µM | 26000 | 0.043 nM | – | – | – | – | – | –
5 | COc1cc(F)cc(C#Cc2cncc(OC[C@@H]3CCN3)c2)c1 | 0.091 nM | 0.053 µM | 0.01 µM | 0.0017 µM | 0.00059 µM | 17000 | 0.076 nM | – | – | – | – | – | –
6 | c1ccc(-c2cncc(OC[C@@H]3CCN3)c2)cc1 | 0.22 nM | 0.036 µM | 0.0062 µM | 0.0011 µM | 0.005 µM | 9280 | 0.14 nM | 1.3 µM | 11 µM | – | – | – | –
7 | O=C(CCCN1CCC(O)(c2ccc(Cl)cc2)CC1)c1ccc(F)cc1 [HALOPERIDOL] | – | – | – | – | – | – | – | – | – | 0.016 | – | – | –
8 | Fc1cccc(C#Cc2cncc(OC[C@@H]3CCN3)c2)c1 | 0.029 nM | 0.031 µM | 0.0053 µM | 0.00044 µM | 0.00019 µM | 16000 | 0.032 nM | – | – | – | – | – | –
9 | CC(C)NCC(O)COc1cccc2ccccc12 (configuration not stated) [PROPRANOLOL] | – | – | – | – | – | – | – | – | – | – | 0.0961 | – | –
10 | c1cnc2cc3c(cc2n1)[C@@H]1CNC[C@H]3C1 [VARENICLINE] | 0.22 nM | 0.071 µM | 0.015 µM | 0.00071 µM | 0.0019 µM | – | – | 0.46 µM | 0.062 µM | 0.897 | 0.709 | 82% | > 10 µM
11 | CN(C)c1cc(F)cc(C#Cc2cncc(OC[C@@H]3CCN3)c2)c1 | 0.053 nM | 0.066 µM | 0.012 µM | 0.0007 µM | 0.00046 µM | 32000 | 0.031 nM | – | – | – | – | – | –
